Assay type in all cases: functional, cell-based
Settings in all cases: Homo sapiens

In one experiment the test system is NCI-H358. Briefly: Cytotoxicity against NCI-H358 cells assessed as cell survival by SRB assay.
For experiment [1], the system named is K562. Briefly: Cytotoxicity against K562 cells assessed as cell survival by MTT assay. The method, boiled down:
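Suspension leukemia cells seeded, 24 h, then 48 h treatment with compounds diluted from ethanol stock into medium. MTT added (final 500 µg/ml), 3 h at 37 °C. Medium removed, formazan dissolved in DMSO, absorbance at 570 nm. Survival relative to solvent-treated controls; EC50 (concentration giving 50% survival) by non-linear regression; minimum of three experiments.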

The subject of a further experiment is HCT-116. Briefly: Cytotoxicity against HCT116 cells assessed as cell survival by SRB assay.
Experiment [2] relates to K562. Briefly: Induction of apoptosis in K562 cells assessed as DNA fragmentation after 18 hrs by agarose gel electrophoresis. The method, boiled down: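 Cells in 100-mm dishes exposed to various concentrations for 18 h. Lysed in 50 mM Tris-HCl pH 7.5, 20 mM EDTA, 1% NP-40 for 5 min at 4 °C. SDS added (final 1%) for 1 h at 56 °C, then proteinase K (final 2.5 µg/µl) for 2 h at 37 °C. DNA precipitated with ammonium acetate (final 5 M) and ethanol. 5 µg run on 2% agarose gel.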

Data on 11 compounds can be found in ChEMBL document CHEMBL1140649, “Design, synthesis, and preliminary biological evaluation of a novel triazole analogue of ceramide” (Bioorg Med Chem Lett, 2007).

The structures appear in SMILES notation. The source made the active and inactive calls. The rule behind the calls is not given here.

Turning to `CCCCCCCCCCCCC/C=C/[C@@H](O)[C@H](CO)n1cc(CCCCCCCCCCCCC)nn1`, the EC50 in the experiment on NCI-H358, with K562 [1] and in the experiment with HCT-116 was over 50 µM throughout.
`CCCCCCCCCCCCC/C=C/[C@@H](O)[C@H](CO)n1cc(CCCCCCCCCCCCCCCCCCCCCCCC)nn1`: the half-maximal effective concentration (EC50) with NCI-H358, in the experiment with K562 [1] and in the experiment on HCT-116 was over 50 µM in each case.
For `CCCCCCCCCCCCC/C=C/[C@@H](O)[C@H](CO)NC(C)=O`, the EC50 in the experiment on NCI-H358 is 19.6 µM; in the experiment on K562 [1], 35.1 µM; in the experiment with HCT-116 it was 24.5 µM.
For the compound `CCCCCCCCCCCCC/C=C/[C@@H](O)[C@H](CO)n1cc(CCCCCC)nn1`, the EC50 in the experiment on NCI-H358 came out at 12.8 µM; in the experiment with K562 [1] it was 8.2 µM; in the experiment on HCT-116, 12.5 µM.
As to `CCCCCCCCCCCCC/C=C/[C@@H](O)[C@H](CO)n1cc(CCC)nn1`, the EC50 was 15.7 µM with NCI-H358, 13 µM in the experiment with K562 [1] and 16 µM in the experiment on HCT-116.
With `CCCCCCCCCCCCCC[C@@H](O)[C@@H](O)[C@H](CO)n1cc(CCCC)nn1`, the results for the EC50 in the experiment on NCI-H358, in the experiment on K562 [1] and in the experiment with HCT-116 were 12.9 µM, 14.5 µM and 12.9 µM, respectively. Also, in the experiment with K562 [2], the result was Active.
For `CCCCCCCCCCCCC/C=C/[C@@H](O)[C@H](CO)n1cc(CCCC)nn1`, the results for the 50% effective concentration (EC50) with NCI-H358, with K562 [1] and with HCT-116 were 13.6 µM, 12.3 µM and 12.9 µM, respectively. Further, the outcome with K562 [2] was Active.
As for `CCCCCCCCCCCCCC[C@@H](O)[C@@H](O)[C@H](CO)n1cc(CCCCCCCCCCCCC)nn1`, the EC50 in the experiment with NCI-H358, in the experiment with K562 [1] and in the experiment with HCT-116 was over 50 µM each time.
Turning to `CCCCCCCCCCCCCC[C@@H](O)[C@@H](O)[C@H](CO)n1cc(CCC)nn1`, the 50% effective concentration (EC50) in the experiment with NCI-H358 stood at 13.2 µM; in the experiment with K562 [1], 14.9 µM; with HCT-116, 13.9 µM.
Take `CCCCCCCCCCCCCCCCCCCCCCCCc1cn([C@@H](CO)[C@H](O)[C@H](O)CCCCCCCCCCCCCC)nn1`: the EC50 in the experiment on NCI-H358, in the experiment on K562 [1] and in the experiment on HCT-116 was over 50 µM each time.
On to `CCCCCCCCCCCCCC[C@@H](O)[C@@H](O)[C@H](CO)n1cc(CCCCCC)nn1`, for which the EC50 turned out to be 13.7 µM with NCI-H358, 12.6 µM in the experiment on K562 [1] and 12 µM with HCT-116.
